From ChEMBL document CHEMBL3227958, “A preliminary structure-activity study of the mixed-function oxidase inhibitor 7,8-benzoflavone” (J Med Chem, 1979)

Tests used:
[1] = Inhibition of benzo(alpha)pyrene monooxygenase in phenobarbital-treated Sprague-Dawley rat liver microsomes using [3H]benzo(alpha)pyrene as substrate after 15 mins by liquid scintillation spectrometry; details: read-out: I50
How it was run: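 Microsomes came from male Sprague-Dawley rats (60-80 g) given phenobarbital 80 mg/kg ip in saline on 3 days, then starved 24 h. The assay used 0.400 mg/mL protein, NADP/glucose 6-phosphate/G6PDH and 60 μM [3H]benzo[a]pyrene for 15 min at 37 °C. Hexane/alkali extraction was followed by scintillation counting, minus an ethanolic-NaOH-treated microsome blank. I50 used ≥4 inhibitor concentrations, log-dose plot, three replicates.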

[2] = Inhibition of benzo(alpha)pyrene monooxygenase in 3-methylcholanthrene-treated Sprague-Dawley rat liver microsomes using [3H]benzo(alpha)pyrene as substrate after 15 mins by liquid scintillation spectrometry; details: read-out: I50
How it was run: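 Liver microsomes from male Sprague-Dawley rats (60-80 g) given 3-methylcholanthrene 20 mg/kg ip in corn oil on 2 days, then starved 24 h. Run with 0.200 mg/mL protein, NADPH-generating system and 60 μM [3H]benzo[a]pyrene for 15 min at 37 °C. Hydroxylated products were taken into alkali and counted. I50 came from log concentration vs % activity, with at least four concentrations and triplicates.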

[3] = Stimulation of benzo(alpha)pyrene monooxygenase in phenobarbital-treated Sprague-Dawley rat liver microsomes using [3H]benzo(alpha)pyrene as substrate at 98 uM after 15 mins by liquid scintillation spectrometry; type: ADME; details: 0.25 h
How it was run: (§1)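 Single-concentration change in benzo[a]pyrene oxidation versus solvent controls, using phenobarbital-induced male Sprague-Dawley rat liver microsomes at 0.400 mg/mL protein. Conditions: 60 μM [3H]benzo[a]pyrene, NADPH-generating system, 15 min at 37 °C. Termination used ethanolic NaOH, then hexane extraction and scintillation counting of the lower phase, corrected with an ethanolic-NaOH-treated microsome blank. Three replicates.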

[4] = test system: benzo(alpha)pyrene monooxygenase; test: Inhibition of benzo(alpha)pyrene monooxygenase in phenobarbital-treated Sprague-Dawley rat liver microsomes using [3H]benzo(alpha)pyrene as substrate at 104 uM after 15 mins by liquid scintillation spectrometry; details: liver microsomes from phenobarbital-treated rats, probe [3H]benzo(alpha)pyrene; how it was run: as §1
[5] = Stimulation of benzo(alpha)pyrene monooxygenase in 3-methylcholanthrene-treated Sprague-Dawley rat liver microsomes using [3H]benzo(alpha)pyrene as substrate at 200 uM after 15 mins by liquid scintillation spectrometry; type: ADME; details: 0.25 h
How it was run: (§2)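 Percent inhibition or stimulation was measured at the single stated inhibitor concentration, relative to solvent-only controls. Hepatic microsomes were from 3-methylcholanthrene-pretreated male Sprague-Dawley rats, used at 0.200 mg/mL protein with an NADPH-generating system. Substrate was 60 μM [3H]benzo[a]pyrene, incubated 15 min at 37 °C. The reaction was stopped with NaOH in 80% ethanol, hexane-extracted, and the aqueous phase counted. Triplicate samples.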

[6] = Stimulation of benzo(alpha)pyrene monooxygenase in phenobarbital-treated Sprague-Dawley rat liver microsomes using [3H]benzo(alpha)pyrene as substrate at 200 uM after 15 mins by liquid scintillation spectrometry; type: ADME; details: 0.25 h; how it was run: as §1
[7] = test system: benzo(alpha)pyrene monooxygenase; test: Inhibition of benzo(alpha)pyrene monooxygenase in 3-methylcholanthrene-treated Sprague-Dawley rat liver microsomes using [3H]benzo(alpha)pyrene as substrate at 100 uM after 15 mins by liquid scintillation spectrometry; details: liver microsomes from 3-methylcholanthrene-treated rats, probe [3H]benzo(alpha)pyrene; how it was run: as §2
[8] = Stimulation of benzo(alpha)pyrene monooxygenase in phenobarbital-treated Sprague-Dawley rat liver microsomes using [3H]benzo(alpha)pyrene as substrate at 100 uM after 15 mins by liquid scintillation spectrometry; type: ADME; details: 0.25 h; how it was run: as §1
[9] = test system: benzo(alpha)pyrene monooxygenase; test: Inhibition of benzo(alpha)pyrene monooxygenase in phenobarbital-treated Sprague-Dawley rat liver microsomes using [3H]benzo(alpha)pyrene as substrate at 100 uM after 15 mins by liquid scintillation spectrometry; details: liver microsomes from phenobarbital-treated rats, probe [3H]benzo(alpha)pyrene; how it was run: as §1
[10] = Stimulation of benzo(alpha)pyrene monooxygenase in phenobarbital-treated Sprague-Dawley rat liver microsomes using [3H]benzo(alpha)pyrene as substrate at 99 uM after 15 mins by liquid scintillation spectrometry; type: ADME; details: 0.25 h; how it was run: as §1
[11] = test system: benzo(alpha)pyrene monooxygenase; test: Inhibition of benzo(alpha)pyrene monooxygenase in 3-methylcholanthrene-treated Sprague-Dawley rat liver microsomes using [3H]benzo(alpha)pyrene as substrate at 99 uM after 15 mins by liquid scintillation spectrometry; details: liver microsomes from 3-methylcholanthrene-treated rats, probe [3H]benzo(alpha)pyrene; how it was run: as §2
[12] = test system: benzo(alpha)pyrene monooxygenase; test: Inhibition of benzo(alpha)pyrene monooxygenase in phenobarbital-treated Sprague-Dawley rat liver microsomes using [3H]benzo(alpha)pyrene as substrate at 99 uM after 15 mins by liquid scintillation spectrometry; details: liver microsomes from phenobarbital-treated rats, probe [3H]benzo(alpha)pyrene; how it was run: as §1

With `COc1cccc(-c2cc(=O)c3ccc4ccccc4c3o2)c1` the IC50 [1] was greater than 98 µM, the IC50 [2] was 11 µM and the Activity [3] was 9%.

Work on `O=c1cc(-c2ccccc2)oc2c1cc(Br)c1ccccc12` yielded an IC50 [1] greater than 97 µM and an IC50 [2] greater than 97 µM.

`c1ccc(-c2cc3ccc4ccccc4c3o2)cc1` showed an IC50 [1] greater than 104 µM, an IC50 [2] greater than 104 µM and an inhibition at 0.25 h, 104 µM [4] of 34%.

With `O=c1cc(-c2ccccc2)oc2c1cc([N+](=O)[O-])c1ccccc12` the IC50 [1] was greater than 200 µM, the Activity [5] was 34% and the IC50 [2] was greater than 200 µM. It also gave an Activity [6] of 43%.

In the case of `O=c1c(-c2ccccc2)coc2c1ccc1ccccc12`, the IC50 [1] is reported as greater than 100 µM, the IC50 [2] is reported as greater than 100 µM and the inhibition at 0.25 h, 100 µM [7] is reported as 18%. The Activity [8] was 6%.

For `O=c1cc(-c2ccc3ccccc3c2)oc2c1ccc1ccccc12`, the IC50 [1] was greater than 100 µM, the IC50 [2] was 11 µM and the inhibition at 0.25 h, 100 µM [9] was 0%.

For `Nc1cc2c(=O)cc(-c3ccccc3)oc2c2ccccc12`, the IC50 [1] was 82 µM and the IC50 [2] was 31 µM.

Compound `COc1ccccc1-c1cc(=O)c2ccc3ccccc3c2o1` has an IC50 [1] greater than 100 µM, an IC50 [2] of 13 µM and an inhibition at 0.25 h, 100 µM [9] of 34%.

In the case of `O=c1cc(-c2ccc([N+](=O)[O-])cc2)oc2c1ccc1ccccc12`, the IC50 [1] is reported as greater than 99 µM, the IC50 [2] is reported as greater than 99 µM and the Activity [10] is reported as 33%. The inhibition at 0.25 h, 99 µM [11] was 0%.

`O=c1cc(-c2ccccc2)oc2c1ccc1ccccc12` [ALPHA-NAPHTHOFLAVONE] showed an IC50 [1] greater than 100 µM, an IC50 [2] of 10 µM and an Activity [8] of 21%.

In the case of `COc1ccc(-c2cc(=O)c3ccc4ccccc4c3o2)cc1`, the IC50 [1] is reported as greater than 100 µM, the IC50 [2] is reported as greater than 100 µM and the inhibition at 0.25 h, 100 µM [9] is reported as 0%. The inhibition at 0.25 h, 100 µM [7] was 46%.

Compound `O=c1cc(-c2cccc([N+](=O)[O-])c2)oc2c1ccc1ccccc12` has an IC50 [1] greater than 100 µM, an IC50 [2] greater than 100 µM and an inhibition at 0.25 h, 100 µM [7] of 36%. The Activity [8] was 42%.

`O=c1cc(-c2ccc(Cl)cc2)oc2c1ccc1ccccc12` showed an IC50 [1] greater than 99 µM, an IC50 [2] of 13 µM and an inhibition at 0.25 h, 99 µM [12] of 0%.
